Measurements: ChEMBL document CHEMBL1817572, “New, potent, selective, and short-acting peptidic V1a receptor agonists” (J Med Chem, 2011)
Numbered stars: 1 amine (or outer) side, 2 acyl side, 3 side chain; on linkers, the order of the positions; unused ones are H or OH. Bridge positions count the residues as written; N and C are the ends. Square brackets hold non-standard residues; d marks the D form. Peptide text beside a SMILES is read from it. * marks the point of attachment. Orn(Me) = CN(CCC[C@H](N[*:1])C(=O)[*:2])[*:3]; Ala(cPent) = N[C@@H](CC1CCCC1)C(=O)O; Orn(Pr) = CCCNCCC[C@H](N)C(=O)O; Aad = N[C@@H](CCCC(=O)O)C(=O)O; Cha = N[C@@H](CC1CCCCC1)C(=O)O; NH(3-hydroxypropyl) = OCCCN*; Orn = NCCC[C@H](N)C(=O)O; Dab = NCC[C@H](N)C(=O)O

Key:
Vasopressin V1a receptor [1] = target: Vasopressin V1a receptor (Rattus norvegicus, UniProt P30560); assay: Agonist activity at recombinant rat vasopressin V1a receptor expressed in HEK293 cells by luciferase reporter gene assay; assay type: functional, cell-based; details: read-out: EC50
Oxytocin receptor = target: T1, Oxytocin receptor (Homo sapiens, UniProt P30559); assay: Agonist activity at human OT receptor expressed in CHO-K1 cells by luciferase reporter gene assay; assay type: functional, cell-based
T1 sequence (P30559 whole entry): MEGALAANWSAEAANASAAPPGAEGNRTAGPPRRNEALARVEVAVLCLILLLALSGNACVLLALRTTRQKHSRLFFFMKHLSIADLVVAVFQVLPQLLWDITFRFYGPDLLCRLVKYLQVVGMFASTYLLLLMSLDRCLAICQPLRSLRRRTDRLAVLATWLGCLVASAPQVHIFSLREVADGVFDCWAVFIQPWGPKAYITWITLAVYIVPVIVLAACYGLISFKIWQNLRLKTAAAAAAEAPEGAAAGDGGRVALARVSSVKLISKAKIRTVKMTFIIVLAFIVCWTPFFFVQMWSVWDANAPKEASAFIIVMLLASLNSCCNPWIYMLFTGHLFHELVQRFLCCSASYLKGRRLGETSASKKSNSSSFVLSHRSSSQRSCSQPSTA

Vasopressin V1a receptor [2] = target: T2, Vasopressin V1a receptor (Homo sapiens, UniProt P37288); assay: Agonist activity at recombinant human vasopressin V1a receptor expressed in HEK293 cells by luciferase reporter gene assay; assay type: functional, cell-based; details: read-out: EC50
Target sequence in this assay (P37288 whole entry): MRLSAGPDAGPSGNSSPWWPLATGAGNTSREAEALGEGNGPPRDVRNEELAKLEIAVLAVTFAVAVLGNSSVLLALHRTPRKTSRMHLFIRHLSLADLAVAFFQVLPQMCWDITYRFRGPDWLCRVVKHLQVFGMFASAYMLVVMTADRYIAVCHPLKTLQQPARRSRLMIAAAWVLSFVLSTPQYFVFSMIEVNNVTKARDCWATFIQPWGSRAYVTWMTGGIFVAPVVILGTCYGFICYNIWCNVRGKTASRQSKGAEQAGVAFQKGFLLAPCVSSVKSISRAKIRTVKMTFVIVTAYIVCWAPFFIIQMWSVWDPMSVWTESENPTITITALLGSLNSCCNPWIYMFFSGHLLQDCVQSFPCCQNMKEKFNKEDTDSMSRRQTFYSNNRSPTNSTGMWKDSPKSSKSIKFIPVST

Homo sapiens [3] = species: Homo sapiens; assay: Selectivity ratio of EC50 for human oxytocin receptor to EC50 for human vasopressin V1a receptor
Vasopressin V2 receptor [4] = target: T3, Vasopressin V2 receptor (Homo sapiens, UniProt P30518); assay: Partial agonist activity at recombinant human vasopressin V2 receptor expressed in HEK293 cells by luciferase reporter gene assay; assay type: functional, cell-based
Method in brief: (§1)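 Same luciferase reporter systems (OT in stable CHO-K1, V1b in stable Flp-In-293, each with transient NFAT-luciferase; V1a in HEK293 with NFAT-luciferase, V2 in HEK293 with CRE-luciferase). Peptides added for 5 h at 37 °C two days post-transfection, luminescence read. Partial agonism means efficacy <70%.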

[5] = target: Vasopressin V1a/V2 (Homo sapiens) (UniProt P30518+P37288); assay: Selectivity ratio of EC50 for human vasopressin V2 receptor to EC50 for human vasopressin V1a receptor
Rattus norvegicus [6] = assay: Vasoconstriction in Wistar rat assessed as assessed as decay in vasopressive duration of action at 2 nmol/kg, iv bolus measured over 10 sec interval; assay type: functional
Method in brief: (§2)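 Fasted male Wistar rats (206–340 g) under isoflurane, then thiobutabarbital 150 mg/kg ip, ventilated, 37–38 °C, with carotid pressure and jugular dosing. Dibenamine 1.8 mg/rat iv pretreatment. Sequence: iv boluses (0.5 mL/kg) of heparinized vehicle, then two reference doses of 0.1 nmol/kg, then two test doses; one matches the reference diastolic pressure rise. Relative duration = reference decay rate / test decay rate; mean ± SEM.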

Vasopressin V1b receptor = target: T4, Vasopressin V1b receptor (Homo sapiens, UniProt P47901); assay: Agonist activity at recombinant human vasopressin V1b receptor expressed in Flp-In-293 cells by luciferase reporter gene assay; assay type: functional, cell-based; details: read-out: EC50
T4 sequence (P47901 whole entry): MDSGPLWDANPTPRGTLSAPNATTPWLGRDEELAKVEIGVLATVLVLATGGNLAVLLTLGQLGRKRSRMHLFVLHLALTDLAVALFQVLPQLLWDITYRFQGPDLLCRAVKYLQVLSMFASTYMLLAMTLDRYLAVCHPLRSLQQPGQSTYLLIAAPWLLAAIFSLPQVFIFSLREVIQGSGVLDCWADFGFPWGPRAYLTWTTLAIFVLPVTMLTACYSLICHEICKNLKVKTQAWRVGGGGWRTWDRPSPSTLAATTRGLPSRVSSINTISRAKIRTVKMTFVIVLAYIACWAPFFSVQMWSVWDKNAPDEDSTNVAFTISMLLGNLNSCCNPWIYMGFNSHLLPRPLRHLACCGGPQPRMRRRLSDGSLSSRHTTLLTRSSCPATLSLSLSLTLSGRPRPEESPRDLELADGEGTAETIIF
Method in brief: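 Reporter gene assays in HEK293 cells transiently cotransfected with V1a (human or rat) or human V2 receptor vector plus NFAT-luciferase (V1a) or CRE-luciferase (V2) reporter; V1b in Flp-In-293 stably expressing receptor, OT in CHO-K1 stably expressing receptor, both transiently transfected with NFAT-luciferase. Two days post-transfection, peptides added for 5 h at 37 °C, lysis with luciferin, luminescence read.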

Homo sapiens [7] = species: Homo sapiens; assay: Selectivity ratio of EC50 for human vasopressin V1b receptor to EC50 for human vasopressin V1a receptor
Vasopressin V1a receptor [8] = target: T2, Vasopressin V1a receptor; assay: Partial agonist activity at recombinant human vasopressin V1a receptor expressed in HEK293 cells by luciferase reporter gene assay; assay type: functional, cell-based; method in brief: as §1
Target sequence in this assay (P37288 whole entry, looked up): as the sequence (P37288 whole entry) above

Vasopressin V2 receptor [9] = target: T3, Vasopressin V2 receptor; assay: Agonist activity at recombinant human vasopressin V2 receptor expressed in HEK293 cells by luciferase reporter gene assay; assay type: functional, cell-based
Rattus norvegicus [10] = assay: Vasoconstriction in Wistar rat assessed as decay in vasopressive duration of action at 0.3 nmol/kg, iv bolus measured over 10 sec interval; assay type: functional; set-up: unit not given here
[11] = target: T5, Oxytocin receptor (Homo sapiens) (UniProt P30559); assay: Partial agonist activity at human OT receptor expressed in CHO-K1 cells by luciferase reporter gene assay; assay type: functional, cell-based; method in brief: as §1
T5 sequence (whole entry): T1 sequence (P30559 whole entry)

Rattus norvegicus [12] = assay: Vasoconstriction in Wistar rat assessed as assessed as decay in vasopressive duration of action at 3 nmol/kg, iv bolus measured over 10 sec interval; assay type: functional; method in brief: as §2

Sequence of Vasopressin V1a receptor (Rattus norvegicus, UniProt P30560) (P30560 whole entry): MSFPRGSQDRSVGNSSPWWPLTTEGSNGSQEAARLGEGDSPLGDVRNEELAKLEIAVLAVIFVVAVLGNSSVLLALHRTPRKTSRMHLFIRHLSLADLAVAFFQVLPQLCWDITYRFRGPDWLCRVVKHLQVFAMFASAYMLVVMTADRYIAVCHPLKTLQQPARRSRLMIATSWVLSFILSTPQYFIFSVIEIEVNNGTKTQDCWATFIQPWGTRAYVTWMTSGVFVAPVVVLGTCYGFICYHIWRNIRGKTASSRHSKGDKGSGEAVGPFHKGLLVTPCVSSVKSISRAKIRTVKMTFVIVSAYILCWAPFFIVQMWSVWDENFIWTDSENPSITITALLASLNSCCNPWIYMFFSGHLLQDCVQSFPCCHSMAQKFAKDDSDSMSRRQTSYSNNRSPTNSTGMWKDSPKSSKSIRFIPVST
T3 sequence (P30518 whole entry): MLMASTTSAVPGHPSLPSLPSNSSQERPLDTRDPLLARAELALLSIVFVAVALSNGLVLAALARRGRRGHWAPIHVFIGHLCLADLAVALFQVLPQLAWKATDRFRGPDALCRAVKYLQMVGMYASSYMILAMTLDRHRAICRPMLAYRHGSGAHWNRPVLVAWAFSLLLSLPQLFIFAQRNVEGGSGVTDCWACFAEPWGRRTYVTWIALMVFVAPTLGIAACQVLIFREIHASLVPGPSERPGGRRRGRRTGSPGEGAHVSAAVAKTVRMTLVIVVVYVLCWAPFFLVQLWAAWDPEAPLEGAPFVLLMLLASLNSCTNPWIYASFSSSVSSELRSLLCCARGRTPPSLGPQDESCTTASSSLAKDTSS
Sequence of Vasopressin V1a/V2 (Homo sapiens) (P30518 whole entry, looked up): as the sequence (P30518 whole entry) above
Sequence of Vasopressin V1a/V2 (Homo sapiens) (P37288 whole entry, looked up): as the sequence (P37288 whole entry) above

Compound | EC50 (Vasopressin V1a receptor [1]) [nM] | EC50 (Oxytocin receptor; cho-k1, read-out: EC50) [µM] | EC50 (Oxytocin receptor; read-out: pEC50 (converted)) [µM] | EC50 (Vasopressin V1a receptor [2]) [nM] | Ratio EC50 (Homo sapiens [3]) | Efficacy (Vasopressin V2 receptor [4]) [%] | Ratio EC50 [5] | Time (Rattus norvegicus [6]) [unitless ratio] | EC50 (Vasopressin V1b receptor) [nM] | Ratio EC50 (Homo sapiens [7]) | Efficacy (Vasopressin V1a receptor [8]) [%] | EC50 (Vasopressin V2 receptor [9]; read-out: EC50) [nM] | EC50 (Oxytocin receptor; read-out: EC50) [µM] | Time (Rattus norvegicus [10]) | Efficacy [11] [%] | Time (Rattus norvegicus [12]) [unitless ratio] | EC50 (Vasopressin V2 receptor [9]; hek293, read-out: EC50) [nM] | EC50 (Vasopressin V2 receptor [9]; read-out: pEC50 (converted)) [nM]
CC[C@H](C)[C@@H]1NC(=O)[C@H](Cc2ccccc2)NC(=O)[C@@H](N)CSSC[C@@H](C(=O)N2CCC[C@H]2C(=O)N[C@@H](CCCN)C(=O)NCC(N)=O)NC(=O)[C@H](CC(N)=O)NC(=O)[C@H](CCCC(N)=O)NC1=O (H-CFI[Aad](NH2)NCP[Orn]G-NH2; disulfide 1-6) | 0.34 | > 10 | > 10 | 0.9 | > 11000 | < 70 | 1700 | 3.4 | 46 | 51 | < 70 | 1600 |  |  |  |  |  | 
CCCNCCC[C@H](NC(=O)[C@@H]1CCCN1C(=O)[C@@H]1CSSC[C@H](N)C(=O)N[C@@H](Cc2ccccc2)C(=O)N[C@@H]([C@@H](C)CC)C(=O)N[C@@H](CCC(N)=O)C(=O)N[C@@H](CC(N)=O)C(=O)N1)C(=O)NCC(N)=O (H-CFIQNCP[Orn(Pr)]G-NH2; disulfide 1-6) | 0.1 |  |  | 0.21 | 150 |  | 660 |  | 38 | 180 |  | 140 | 0.032 | 1.9 |  |  |  | 
CC[C@H](C)[C@@H]1NC(=O)[C@H](CC2CCCCC2)NC(=O)[C@@H](N)CSSC[C@@H](C(=O)N2CCC[C@H]2C(=O)N[C@@H](CCN)C(=O)NCC(N)=O)NC(=O)[C@H](CC(N)=O)NC(=O)[C@H](CCC(N)=O)NC1=O (H-C[Cha]IQNCP[Dab]G-NH2; disulfide 1-6) | 2.1 | > 10 | > 10 | 0.25 | > 40000 |  | 3000 | 3.1 | 8 | 32 |  | 760 |  |  |  |  |  | 
CC[C@H](C)[C@@H]1NC(=O)[C@H](Cc2ccccc2)NC(=O)[C@@H](N)CSSC[C@@H](C(=O)N2CCC[C@H]2C(=O)N[C@@H](CCCNC(C)C)C(=O)NCC(N)=O)NC(=O)[C@H](CC(N)=O)NC(=O)[C@H](CCCC(N)=O)NC1=O [SELEPRESSIN] | 0.55 |  | 1.1 | 2.4 | 450 | < 70 | 1100 |  | 340 | 140 |  | 2700 | 1.1 | 1.4 | < 70 |  |  | 
CC[C@H](C)[C@@H]1NC(=O)[C@H](Cc2ccccc2)NC(=O)[C@@H](N)CSSC[C@@H](C(=O)N2CCC[C@H]2C(=O)N[C@@H](CCCNC)C(=O)NCC(N)=O)NC(=O)[C@H](CC(N)=O)NC(=O)[C@H](CCC(N)=O)NC1=O (H-CFIQNCP[Orn(Me)]G-NH2; disulfide 1-6) | 0.29 |  |  | 0.26 | 61 |  | 500 |  | 74 | 280 |  | 130 | 0.016 | 2.6 | < 70 |  |  | 
CCNC(=O)C[C@@H]1NC(=O)[C@H]([C@@H](C)CC)NC(=O)[C@H](Cc2ccccc2)NC(=O)[C@@H](N)CSSC[C@@H](C(=O)N2CCC[C@H]2C(=O)N[C@@H](CCN)C(=O)NCC(N)=O)NC(=O)[C@H](CC(N)=O)NC1=O (H-CFID(NHEt)NCP[Dab]G-NH2; disulfide 1-6) | 4.8 | > 10 | > 10 | 2.7 | > 3700 | < 70 | 590 |  | 21 | 7.7 |  | 1600 |  |  |  | 1.3 |  | 
CC[C@H](C)[C@@H]1NC(=O)[C@H](Cc2ccccc2)NC(=O)[C@@H](N)CSSC[C@@H](C(=O)N2CCC[C@H]2C(=O)N[C@@H](CCCN)C(=O)NCC(N)=O)NC(=O)[C@H](CC(N)=O)NC(=O)[C@H](CC(N)=O)NC1=O (H-CFINNCP[Orn]G-NH2; disulfide 1-6) | 8.2 | > 10 | > 10 | 1.4 | > 7100 |  | > 7100 |  | 29 | 20 |  |  |  |  |  | 1.4 | > 10000 | > 10000
CC[C@H](C)[C@@H]1NC(=O)[C@H](Cc2ccccc2)NC(=O)[C@@H](N)CSSC[C@@H](C(=O)N2CCC[C@H]2C(=O)N[C@@H](CCCN)C(=O)NCC(N)=O)NC(=O)[C@H](CC(N)=O)NC(=O)[C@H](CC(=O)NCCCO)NC1=O (H-CFID(NH(3-hydroxypropyl))NCP[Orn]G-NH2; disulfide 1-6) | 2.7 | > 10 | > 10 | 2.1 | > 4700 |  | > 4700 | 1.7 | 19 | 9 |  |  |  |  |  |  | > 10000 | > 10000
CC[C@H](C)[C@@H]1NC(=O)[C@H](CC2CCCC2)NC(=O)[C@@H](N)CSSC[C@@H](C(=O)N2CCC[C@H]2C(=O)N[C@@H](CCN)C(=O)NCC(N)=O)NC(=O)[C@H](CC(N)=O)NC(=O)[C@H](CCC(N)=O)NC1=O (H-C[Ala(cPent)]IQNCP[Dab]G-NH2; disulfide 1-6) | 4.2 | > 10 | > 10 | 0.8 | > 12000 |  | 1500 |  | 20 | 25 |  | 1200 |  |  |  | 2.3 |  | 
